Measurements published in ChEMBL document CHEMBL1137987, “O-alkoxyamidine prodrugs of furamidine: in vitro transport and microsomal metabolism as indicators of in vivo efficacy in a mouse model of Trypanosoma brucei rhodesiense infection” (J Med Chem, 2004).

What was measured:
[1] = test system: Trypanosoma brucei rhodesiense; experiment: In vitro inhibitory activity against Trypanosoma brucei rhodesiense evaluated in vitro
[2] = test system: Mus musculus; experiment: In vivo effect on average days of survival was measured upon oral dose at 400 mg/kg in STIB900 mouse model; format: functional
How it was run: (§1)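 Mice infected with T. b. rhodesiense STIB900 got four daily doses: intraperitoneal for the parent amidine (4 × 10 mg/kg), oral for the prodrugs (4 × 25, 4 × 50 or 4 × 100 mg/kg/day). Read-out is mean days of survival per group, followed to 60 days.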

[3] = test system: Mus musculus; experiment: In vivo effect (cures) determined by number of mice that survived (1) and are parasite free (4) for 60 days upon oral dose, observed in STIB900 mouse model
[4] = test system: Mus musculus; experiment: In vivo effect (cures) determined by number of mice that survived (2) and are parasite free (4) for 60 days upon oral dose, observed in STIB900 mouse model
[5] = test system: Mus musculus; experiment: In vivo effect (cures) determined by number of mice that survived (4) and are parasite free (4) for 60 days upon oral dose, observed in STIB900 mouse model
[6] = test system: Caco-2; experiment: Apparent permeability determined across the Caco-2 cell monolayers in both basolateral (BL) to apical (AP) directions; format: functional, cell-based; settings: Homo sapiens
[7] = Half-life in human liver microsomes was determined; format: ADME, Microsome
How it was run: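 Substrate at 10 µM final (from 5 mM methanol stocks) in 100 mM potassium phosphate pH 7.4 with 0.2 mg/mL pooled human liver microsomes. Preincubated 5 min, then started with 1 mM NADPH. Samples taken at 0–90 min, quenched with acetonitrile on ice, centrifuged, and supernatant analysed by HPLC-UV or LC-MS. Half-life from substrate loss.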

[8] = test system: Caco-2; experiment: Apparent permeability determined across the Caco-2 cell monolayers in both apical (AP) to basolateral (BL) directions; format: functional, cell-based; settings: Homo sapiens
[9] = test system: Mus musculus; experiment: In vivo effect on average days of survival was measured upon oral dose at 100 mg/kg in STIB900 mouse model; format: functional
How it was run: as §1

[10] = test system: Mus musculus; experiment: In vivo effect on average days of survival was measured upon oral dose at 200 mg/kg in STIB900 mouse model; format: functional
How it was run: as §1

[11] = test system: Mus musculus; experiment: In vivo effect on average days of survival was measured upon intraperitoneal dose at 40 mg/kg in STIB900 mouse model; format: functional
How it was run: as §1

[12] = test system: Mus musculus; experiment: In vivo effect (cures) determined by number of mice that survived (0) and are parasite free (8) for 60 days upon intraperitoneal dose, observed in STIB900 mouse model; format: functional
How it was run: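 T. b. rhodesiense STIB900 acute infection in mice, 4 mice per group (8 in one group). Four daily doses (4 × mg/kg/day); the parent amidine was given intraperitoneally and the prodrugs orally. A cure is a mouse surviving and parasite-free at 60 days, reported as cured/treated.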

SMILES	IC50 [1] [µM]	Survival days [2]	Dose [3] [mg/kg]	Dose [4] [mg/kg]	Dose [5] [mg/kg]	Papp [6]	half-life [7] [min]	Papp [8]	Survival days [9]	Survival days [10]	Survival days [11]	Dose [12] [mg/kg]
CCCCCCONC(=N)c1ccc(-c2ccc(-c3ccc(C(=N)NOCCCCCC)cc3)o2)cc1	5.7	6										
CONC(=N)c1ccc(-c2ccc(-c3ccc(C(=N)NOC)cc3)o2)cc1 [PAFURAMIDINE]	14.6	>60	100	200	400	3.75e-05	4.16	6.04e-05	>60	>60		
CCONC(=N)c1ccc(-c2ccc(-c3ccc(C(=N)NOCC)cc3)o2)cc1	0.645	>60			400	3.7e-06	32	5.9e-06	32			
N=C(NO)c1ccc(-c2ccc(-c3ccc(/C(N)=N\O)cc3)o2)cc1	66.4	50										
N=C(N)c1ccc(-c2ccc(-c3ccc(C(=N)N)cc3)o2)cc1 [FURAMIDINE]	0.0045					8.5e-07		3.8e-07			>46	40
CC(C)ONC(=N)c1ccc(-c2ccc(-c3ccc(C(=N)NOC(C)C)cc3)o2)cc1	12.6	48		400								
CCCONC(=N)c1ccc(-c2ccc(-c3ccc(C(=N)NOCCC)cc3)o2)cc1	0.472	>47.5	400				60					
CCCCONC(=N)c1ccc(-c2ccc(-c3ccc(C(=N)NOCCCC)cc3)o2)cc1	1.9	9										
